# Measured values: ChEMBL document CHEMBL4014335, “Activation of Phenyl 4-(2-Oxo-3-alkylimidazolidin-1-yl)benzenesulfonates Prodrugs by CYP1A1 as New Antimitotics Targeting Breast Cancer Cells” (J Med Chem, 2017)
# Experiments:
# HT-29 = experiment: Antiproliferative activity against human HT-29 cells after 48 hrs by SRB assay; type: functional, cell-based; conditions: HT-29, 48 h
# Summary of the method: (§1)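 SRB assay run as in the NCI screen with slight modifications. Seeding: HT-29 5.0 x 10^3, M21 3.5 x 10^3, MCF7 7.5 x 10^3 cells; cells preincubated 24 h. Drug in DMSO added at 0.75 to 1.0 x 10^5 nM for 48 h. TCA fixation, sulforhodamine B staining, absorbance 530-565 nm. At least two experiments in triplicate; runs accepted only when relative SD < 10%.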
# M21 = experiment: Antiproliferative activity against human M21 cells after 48 hrs by SRB assay; type: functional, cell-based; conditions: M21, 48 h; summary of the method: as §1
# MCF7 = experiment: Antiproliferative activity against human MCF7 cells after 48 hrs by SRB assay; type: functional, cell-based; conditions: MCF7, 48 h; summary of the method: as §1
# [1] = Selectivity ratio of IC50 for human HT-29 cells to IC50 for human MCF7 cells; type: functional
# Summary of the method: (§2)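 Ratio is IC50 in reference line over IC50 in sensitive line. […] Cells in DMEM with 5% calf serum at 37 °C. At least two experiments, triplicate cultures; assay accepted when relative SD < 10%.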
# [2] = Selectivity ratio of IC50 for human M21 cells to IC50 for human MCF7 cells; type: functional; summary of the method: as §2
Structure (SMILES),IC50 (HT-29) [µM],IC50 (M21) [µM],IC50 (MCF7) [µM],Ratio IC50 [1],Ratio IC50 [2]
CCCCN1CCN(c2ccc(S(=O)(=O)Oc3ccc(OC)cc3)cc2)C1=O,35,> 100,2.5,14,>39
CCCN1CCN(c2ccc(S(=O)(=O)Oc3ccccc3C)cc2)C1=O,> 100,> 100,> 100,,
Cc1cccc(OS(=O)(=O)c2ccc(N3CCN(C)C3=O)cc2)c1,4.3,2.3,5.1,0.9,0.5
CCN1CCN(c2ccc(S(=O)(=O)Oc3cccc(Br)c3)cc2)C1=O,3.8,3.4,2.5,1.5,1.4
Cc1ccc(OS(=O)(=O)c2ccc(N3CCN(C)C3=O)cc2)c(C)c1,3,1.8,2.5,1.2,0.7
CN1CCN(c2ccc(S(=O)(=O)Oc3cc(Cl)c(Cl)cc3Cl)cc2)C1=O,0.6,0.42,0.63,1,0.7
COc1ccc(OS(=O)(=O)c2ccc(N3CCN(C)C3=O)cc2)cc1,> 100,> 100,95,>1.1,>1.1
CCCCN1CCN(c2ccc(S(=O)(=O)Oc3ccc(OC)c(OC)c3)cc2)C1=O,21,> 100,0.34,61,>300
CCCCN1CCN(c2ccc(S(=O)(=O)Oc3cccc(Br)c3)cc2)C1=O,16,35,0.085,190,410
CCCCN1CCN(c2ccc(S(=O)(=O)Oc3cc(F)cc(F)c3)cc2)C1=O,> 100,> 100,0.4,>250,>250
CCc1ccccc1OS(=O)(=O)c1ccc(N2CCN(C)C2=O)cc1,4.6,2.3,26,0.2,0.1
CCCCN1CCN(c2ccc(S(=O)(=O)Oc3cc(Br)cc(Br)c3)cc2)C1=O,43,> 100,0.058,740,>1700
CN1CCN(c2ccc(S(=O)(=O)Oc3ccc(Cl)cc3)cc2)C1=O,12,43,> 100,,
CCCCN1CCN(c2ccc(S(=O)(=O)Oc3ccccc3OC)cc2)C1=O,> 100,> 100,3.8,>26,>26
CCCN1CCN(c2ccc(S(=O)(=O)Oc3ccc(C)cc3)cc2)C1=O,25,28,64,0.4,0.4
CCCCN1CCN(c2ccc(S(=O)(=O)Oc3cccc(OC)c3)cc2)C1=O,13,30,0.49,27,61
CCCN1CCN(c2ccc(S(=O)(=O)Oc3ccccc3CC)cc2)C1=O,> 100,> 50,2.3,>43,>22
CCCN1CCN(c2ccc(S(=O)(=O)Oc3ccc(OC)c(OC)c3)cc2)C1=O,14,28,6.8,2,4.1
CCN1CCN(c2ccc(S(=O)(=O)Oc3cccc(I)c3)cc2)C1=O,3.1,2.2,1.9,1.7,1.2
CN1CCN(c2ccc(S(=O)(=O)Oc3c(Cl)cc(Cl)cc3Cl)cc2)C1=O,2.5,1.7,2.9,0.9,0.6
CCCCN1CCN(c2ccc(S(=O)(=O)Oc3cccc(F)c3)cc2)C1=O,76,> 100,0.31,250,>320
COc1cc(OC)cc(OS(=O)(=O)c2ccc(N3CCN(C)C3=O)cc2)c1,0.19,0.082,0.23,0.9,0.4
COc1ccccc1OS(=O)(=O)c1ccc(N2CCN(C)C2=O)cc1,26,21,26,1,0.8
CCN1CCN(c2ccc(S(=O)(=O)Oc3cccc(Cl)c3)cc2)C1=O,6.8,3.9,5.4,1.3,0.7
CN1CCN(c2ccc(S(=O)(=O)Oc3cccc(I)c3)cc2)C1=O,0.59,0.4,0.56,1.1,0.7
